Reference: ChEMBL document CHEMBL1123904, “Synthesis, structure, and biological activity of certain 2-deoxy-beta-D-ribo-hexopyranosyl nucleosides and nucleotides” (J Med Chem, 1987)

Columns and labels:
[1] = substrate: Nc1nc(N)c2ncn(C3CC(O)C(O)C(CO)O3)c2n1; assay: (§1) Kinetic parameters for adenosine deaminase (ADase) was determined
Summary of the method: (§2)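 Calf intestine adenosine deaminase; substrate and inhibitor kinetic parameters measured spectrophotometrically.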

[2] = substrate: Nc1ncnc2c1ncn2[C@@H]1O[C@H](CO)[C@@H](O)[C@H]1O; assay: as §1; summary of the method: as §2
[3] = substrate: Nc1ncnc2c1ncn2C1CC(O)C(O)C(CO)O1; assay: as §1; summary of the method: as §2

B1: Adenosine deaminase (Bos taurus), P56658 (protein)
chain: MAQTPAFNKPKVELHVHLDGAIKPETILYYGRKRGIALPADTPEELQNIIGMDKPLSLPEFLAKFDYYMPAIAGCREAVKRIAYEFVEMKAKDGVVYVEVRYSPHLLANSKVEPIPWNQAEGDLTPDEVVSLVNQGLQEGERDFGVKVRSILCCMRHQPSWSSEVVELCKKYREQTVVAIDLAGDETIEGSSLFPGHVKAYAEAVKSGVHRTVHAGEVGSANVVKEAVDTLKTERLGHGYHTLEDATLYNRLRQENMHFEVCPWSSYLTGAWKPDTEHPVVRFKNDQVNYSLNTDDPLIFKSTLDTDYQMTKNEMGFTEEEFKRLNINAAKSSFLPEDEKKELLDLLYKAYGMPSPASAEQCL
For B1, the Km [1] was 900 µM, the Km [2] was 31 µM and the Km [3] was 57 µM.
